Data reported in ChEMBL document CHEMBL1138564, “Microwave-induced synthesis and anti-microbial activities of 7,10,11,12-tetrahydrobenzo[c]acridin-8(9H)-one derivatives” (2009).
≈ marks a conversion by molar mass, not a printed value. One block for each molecule: values may come before it. Calls of active or inactive are those of the source. No cut-off for these calls is given here.

How the values were obtained:
[1] = system: Rhodococcus corynebacterioides; assay: Antimicrobial activity against Corynebacterium rubrum NCIM 2252 at 500 ug/disk after 24 hrs by disk diffusion method; assay type: functional; conditions: Rhodococcoides corynebacterioides
In short: (§1)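 Disc diffusion on Mueller–Hinton agar. 100 µl of bacterial suspension at 10⁸ CFU/ml is spread on the plate. Discs carry test compounds at two loadings, dissolved in DMSO; DMSO alone serves as negative control. Ofloxacin disc is the positive reference. Plates are incubated at 37 °C for 24 h, and the inhibition zone diameter is measured.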

Aspergillus fumigatus [2] = assay: Antimicrobial activity against Aspergillus fumigatus NCIM 902 at 1000 ug/disk after 72 hrs by disk diffusion method; assay type: functional; conditions: NCIM 902, 72 h, read-out: DIZ
In short: (§2)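 Disc diffusion on Sabouraud's dextrose agar. 100 µl of fungal suspension at 10⁶ CFU/ml is spread on the plate. Discs carry test compounds at two loadings in DMSO; DMSO alone is the negative control. Clotrimazole disc is the positive reference. Plates are incubated at 27 °C for 72 h, and the zone of inhibition diameter is measured.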

Rhodotorula mucilaginosa [3] = assay: Antimicrobial activity against Rhodotorula rubra NCIM 3174 at 500 ug/disk after 72 hrs by disk diffusion method; assay type: functional; conditions: NCIM 3174, 72 h, read-out: DIZ
In short: (§3)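 Fungal disc diffusion. 100 µl of suspension at 10⁶ CFU/ml was spread on Sabouraud's dextrose agar. Discs carrying test compound in DMSO were applied, with a DMSO-only disc as negative control. Plates were incubated at 27 °C for 72 h, and the zone of inhibition diameter was measured.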

Bacillus subtilis [4] = assay: Antimicrobial activity against Bacillus subtilis NCIM 2063 at 500 ug/disk after 24 hrs by disk diffusion method; assay type: functional; conditions: NCIM 2063, 24 h, read-out: DIZ; in short: as §1
Bacillus subtilis [5] = assay: Antimicrobial activity against Bacillus subtilis NCIM 2063 after 24 hrs by serial dilution method; assay type: functional; conditions: NCIM 2063, 24 h
In short: (§4)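 Broth dilution MIC in nutrient broth, run only for organisms found sensitive in disc diffusion. Compounds are two-fold serially diluted in 1 ml sterile broth per tube, spanning 3.9 to 1000. Inoculated tubes are incubated at 37 °C for 24 h.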

Klebsiella aerogenes [6] = assay: Antimicrobial activity against Klebsiella aerogenes NCIM 2239 at 1000 ug/disk after 24 hrs by disk diffusion method; assay type: functional; conditions: NCIM 2239, 24 h, read-out: DIZ; in short: as §1
Trichoderma viride [7] = assay: Antimicrobial activity against Trichoderma viride NCIM 1195 at 500 ug/disk after 72 hrs by disk diffusion method; assay type: functional; conditions: NCIM 1195, 72 h, read-out: DIZ; in short: as §3
Rhodotorula mucilaginosa [8] = assay: Antimicrobial activity against Rhodotorula rubra NCIM 3174 after 72 hrs by serial dilution method; assay type: functional; conditions: NCIM 3174, 72 h
In short: (§5)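 MIC by broth dilution in Sabouraud's dextrose broth, run only on fungi found sensitive in the disc assay. Twofold serial dilutions were made in 1 ml broth per tube, covering 3.9 to 1000. Inoculated tubes were incubated at 27 °C for 72 h.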

Aliivibrio fischeri [9] = assay: Antimicrobial activity against Vibrio fischeri NCIM 2154 after 24 hrs by serial dilution method; assay type: functional; conditions: NCIM 2154, 24 h
Pseudomonas aeruginosa = assay: Antimicrobial activity against Pseudomonas aeruginosa NCIM 2200 at 500 ug/disk after 24 hrs by disk diffusion method; assay type: functional
In short: (§6)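 Disc diffusion. 100 µl of bacterial suspension at 10⁸ CFU/ml was spread on Mueller–Hinton agar. Discs loaded with test compound dissolved in DMSO were placed on the lawn, with a DMSO-only disc as negative control. Plates were incubated at 37 °C for 24 h, and the inhibition zone diameter was measured.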

Rhodotorula mucilaginosa [10] = assay: Antimicrobial activity against Rhodotorula rubra NCIM 3174 at 1000 ug/disk after 72 hrs by disk diffusion method; assay type: functional; conditions: NCIM 3174, 72 h, read-out: DIZ; in short: as §3
Aspergillus fumigatus [11] = assay: Antimicrobial activity against Aspergillus fumigatus NCIM 902 at 500 ug/disk after 72 hrs by disk diffusion method; assay type: functional; in short: as §2
Aspergillus flavus [12] = assay: Antimicrobial activity against Aspergillus flavus NCIM 902 at 1000 ug/disk after 72 hrs by disk diffusion method; assay type: functional; conditions: NCIM 902, 72 h, read-out: DIZ; in short: as §2
Bacillus subtilis [13] = assay: Antimicrobial activity against Bacillus subtilis NCIM 2063 at 1000 ug/disk after 24 hrs by disk diffusion method; assay type: functional; conditions: NCIM 2063, 24 h, read-out: DIZ; in short: as §1
Penicillium chrysogenum [14] = assay: Antimicrobial activity against Penicillium chrysogenum NCIM 707 at 500 ug/disk after 72 hrs by disk diffusion method; assay type: functional; in short: as §2
Bacillus cereus = assay: Antimicrobial activity against Bacillus cereus NCIM 2155 at 1000 ug/disk after 24 hrs by disk diffusion method; assay type: functional; conditions: NCIM 2155, 24 h, read-out: DIZ; in short: as §1
[15] = system: Rhodococcus corynebacterioides; assay: Antimicrobial activity against Corynebacterium rubrum NCIM 2252 at 1000 ug/disk after 24 hrs by disk diffusion method; assay type: functional; conditions: Rhodococcoides corynebacterioides; in short: as §1
Salmonella typhimurium = assay: Antimicrobial activity against Salmonella Typhimurium NCIM 2501 at 1000 ug/disk after 24 hrs by disk diffusion method; assay type: functional, Salmonella enterica subsp. enterica serovar Typhimurium; conditions: Salmonella enterica, NCIM 2501, 24 h; read-out: DIZ; in short: as §6
Staphylococcus = assay: Antimicrobial activity against Staphylococcus albus NCIM 2178 at 500 ug/disk after 24 hrs by disk diffusion method; assay type: functional; in short: as §6
Aspergillus parasiticus [16] = assay: Antimicrobial activity against Aspergillus parasiticus NCIM 904 after 72 hrs by serial dilution method; assay type: functional; conditions: NCIM 904, 72 h
In short: (§7)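 MIC by broth dilution in Sabouraud's dextrose broth, only for fungi sensitive in disc diffusion. Two-fold serial dilutions of compounds are made in 1 ml broth per tube, range 3.9 to 1000. Inoculated tubes are incubated at 27 °C for 72 h.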

Proteus vulgaris [17] = assay: Antimicrobial activity against Proteus vulgaris NCIM 2027 at 1000 ug/disk after 24 hrs by disk diffusion method; assay type: functional; in short: as §1
Aliivibrio fischeri [18] = assay: Antimicrobial activity against Vibrio fischeri NCIM 2154 at 500 ug/disk after 24 hrs by disk diffusion method; assay type: functional; conditions: NCIM 2154, 24 h, read-out: DIZ; in short: as §6
Aspergillus parasiticus [19] = assay: Antimicrobial activity against Aspergillus parasiticus NCIM 904 at 500 ug/disk after 72 hrs by disk diffusion method; assay type: functional; conditions: NCIM 904, 72 h, read-out: DIZ; in short: as §2
Escherichia coli [20] = assay: Antimicrobial activity against Escherichia coli NCIM 2065 after 24 hrs by serial dilution method; assay type: functional; conditions: NCIM 2065, 24 h; in short: as §4
Trichoderma viride [21] = assay: Antimicrobial activity against Trichoderma viride NCIM 1195 after 72 hrs by serial dilution method; assay type: functional; conditions: NCIM 1195, 72 h; in short: as §5
Trichoderma viride [22] = assay: Antimicrobial activity against Trichoderma viride NCIM 1195 at 1000 ug/disk after 72 hrs by disk diffusion method; assay type: functional; conditions: NCIM 1195, 72 h, read-out: DIZ; in short: as §3
Proteus vulgaris [23] = assay: Antimicrobial activity against Proteus vulgaris NCIM 2027 at 500 ug/disk after 24 hrs by disk diffusion method; assay type: functional; in short: as §1
Aspergillus flavus [24] = assay: Antimicrobial activity against Aspergillus flavus NCIM 902 after 72 hrs by serial dilution method; assay type: functional; conditions: NCIM 535, 72 h, in the assay text read “NCIM 535” for “NCIM 902”; in short: as §7
Klebsiella aerogenes [25] = assay: Antimicrobial activity against Klebsiella aerogenes NCIM 2239 at 500 ug/disk after 24 hrs by disk diffusion method; assay type: functional; in short: as §1
Penicillium chrysogenum [26] = assay: Antimicrobial activity against Penicillium chrysogenum NCIM 707 at 1000 ug/disk after 72 hrs by disk diffusion method; assay type: functional; in short: as §2
Escherichia coli [27] = assay: Antimicrobial activity against Escherichia coli NCIM 2065 at 1000 ug/disk after 24 hrs by disk diffusion method; assay type: functional; conditions: NCIM 2065, 24 h, read-out: DIZ; in short: as §1
Escherichia coli [28] = assay: Antimicrobial activity against Escherichia coli NCIM 2065 at 500 ug/disk after 24 hrs by disk diffusion method; assay type: functional; conditions: NCIM 2065, 24 h, read-out: DIZ; in short: as §1

- MIC (Bacillus subtilis [5]): 62.5 µg/mL (≈ 161 µM)
- MIC (Rhodotorula mucilaginosa [8]): 15.6 µg/mL (≈ 40.2 µM)
- MIC (Aspergillus parasiticus [16]): 62.5 µg/mL (≈ 161 µM)
- MIC (Escherichia coli [20]): 125 µg/mL (≈ 322 µM)
- MIC (Trichoderma viride [21]): 125 µg/mL (≈ 322 µM)
- MIC (Aspergillus flavus [24]): 62.5 µg/mL (≈ 161 µM)
SMILES: CC1(C)CC(=O)C2=C(C1)Nc1c(ccc3ccccc13)C2c1ccccc1Cl (centres undefined)
- diameter of the inhibition zone (DIZ) [1]: inactive
- zone of inhibition at 1000 µg/disc (Aspergillus fumigatus [2]): 8 mm
- zone of inhibition at 500 µg/disc (Rhodotorula mucilaginosa [3]): 10 mm
- zone of inhibition at 500 µg/disc (Bacillus subtilis [4]): 7 mm
- zone of inhibition at 1000 µg/disc (Klebsiella aerogenes [6]): 9 mm
- zone of inhibition at 500 µg/disc (Trichoderma viride [7]): 7 mm
- MIC (Aliivibrio fischeri [9]): 62.5 µg/mL (≈ 161 µM)
- diameter of the inhibition zone (DIZ) (Pseudomonas aeruginosa): inactive
- zone of inhibition at 1000 µg/disc (Rhodotorula mucilaginosa [10]): 13 mm
- diameter of the inhibition zone (DIZ) (Aspergillus fumigatus [11]): inactive
- zone of inhibition at 1000 µg/disc (Aspergillus flavus [12]): 10 mm
- zone of inhibition at 1000 µg/disc (Bacillus subtilis [13]): 8 mm
- diameter of the inhibition zone (DIZ) (Penicillium chrysogenum [14]): inactive
- zone of inhibition at 1000 µg/disc (Bacillus cereus): 11 mm
- diameter of the inhibition zone (DIZ) [15]: inactive
- zone of inhibition at 1000 µg/disc (Salmonella typhimurium): 13 mm
- diameter of the inhibition zone (DIZ) (Staphylococcus): inactive
- diameter of the inhibition zone (DIZ) (Proteus vulgaris [17]): inactive
- zone of inhibition at 500 µg/disc (Aliivibrio fischeri [18]): 7 mm
- zone of inhibition at 500 µg/disc (Aspergillus parasiticus [19]): 8 mm
- zone of inhibition at 1000 µg/disc (Trichoderma viride [22]): 8 mm
- diameter of the inhibition zone (DIZ) (Proteus vulgaris [23]): inactive
- diameter of the inhibition zone (DIZ) (Klebsiella aerogenes [25]): inactive
- diameter of the inhibition zone (DIZ) (Penicillium chrysogenum [26]): inactive
- zone of inhibition at 1000 µg/disc (Escherichia coli [27]): 8 mm
- zone of inhibition at 500 µg/disc (Escherichia coli [28]): 7 mm

- MIC (Bacillus subtilis [5]): 31.2 µg/mL (≈ 80.4 µM)
- MIC (Rhodotorula mucilaginosa [8]): 15.6 µg/mL (≈ 40.2 µM)
- MIC (Aspergillus parasiticus [16]): 3.9 µg/mL (≈ 10.1 µM)
- MIC (Escherichia coli [20]): 62.5 µg/mL (≈ 161 µM)
- MIC (Trichoderma viride [21]): 62.5 µg/mL (≈ 161 µM)
- MIC (Aspergillus flavus [24]): 125 µg/mL (≈ 322 µM)
SMILES: CC1(C)CC(=O)C2=C(C1)Nc1c(ccc3ccccc13)C2c1ccc(Cl)cc1 (centres undefined)
- zone of inhibition at 500 µg/disc ([1]; NCIM 2252, 24 h, read-out: DIZ): 7 mm
- zone of inhibition at 1000 µg/disc (Aspergillus fumigatus [2]): 8 mm
- zone of inhibition at 500 µg/disc (Rhodotorula mucilaginosa [3]): 9 mm
- zone of inhibition at 500 µg/disc (Bacillus subtilis [4]): 8 mm
- zone of inhibition at 1000 µg/disc (Klebsiella aerogenes [6]): 11 mm
- zone of inhibition at 500 µg/disc (Trichoderma viride [7]): 7 mm
- MIC (Aliivibrio fischeri [9]): 62.5 µg/mL (≈ 161 µM)
- zone of inhibition at 500 µg/disc (Pseudomonas aeruginosa; NCIM 2200, 24 h, read-out: DIZ): 7 mm
- zone of inhibition at 1000 µg/disc (Rhodotorula mucilaginosa [10]): 13 mm
- diameter of the inhibition zone (DIZ) (Aspergillus fumigatus [11]): inactive
- zone of inhibition at 1000 µg/disc (Aspergillus flavus [12]): 8 mm
- zone of inhibition at 1000 µg/disc (Bacillus subtilis [13]): 10 mm
- diameter of the inhibition zone (DIZ) (Penicillium chrysogenum [14]): inactive
- zone of inhibition at 1000 µg/disc (Bacillus cereus): 13 mm
- zone of inhibition at 1000 µg/disc ([15]; NCIM 2252, 24 h, read-out: DIZ): 10 mm
- zone of inhibition at 1000 µg/disc (Salmonella typhimurium): 11 mm
- zone of inhibition at 500 µg/disc (Staphylococcus; NCIM 2178, 24 h, read-out: DIZ): 7 mm
- zone of inhibition at 1000 µg/disc (Proteus vulgaris [17]; NCIM 2027, 24 h, read-out: DIZ): 10 mm
- zone of inhibition at 500 µg/disc (Aliivibrio fischeri [18]): 7 mm
- zone of inhibition at 500 µg/disc (Aspergillus parasiticus [19]): 12 mm
- zone of inhibition at 1000 µg/disc (Trichoderma viride [22]): 9 mm
- zone of inhibition at 500 µg/disc (Proteus vulgaris [23]; NCIM 2027, 24 h, read-out: DIZ): 9 mm
- zone of inhibition at 500 µg/disc (Klebsiella aerogenes [25]; NCIM 2239, 24 h, read-out: DIZ): 8 mm
- diameter of the inhibition zone (DIZ) (Penicillium chrysogenum [26]): inactive
- zone of inhibition at 1000 µg/disc (Escherichia coli [27]): 9 mm
- zone of inhibition at 500 µg/disc (Escherichia coli [28]): 7 mm
